ChEMBL document CHEMBL4196059, “Design, synthesis, and biological evaluation of stable β6.3-Helices: Discovery of non-hemolytic antibacterial peptides” (Eur J Med Chem, 2018)
Calls of active or inactive are those of the source. No cut-off for these calls is given here.

Key:
[1] = Hemolytic activity against human RBC at 50 uM after 1 hr by Drabkin's assay relative to control; assay type: ADME, cell-based, Erythrocyte; details: human red blood cells (erythrocytes), read-out: Activity
[2] = Hemolytic activity against human RBC at 25 uM after 1 hr by Drabkin's assay relative to control; assay type: ADME, cell-based, Erythrocyte; details: human red blood cells (erythrocytes), read-out: Activity
[3] = Hemolytic activity against human RBC at 12.5 uM after 1 hr by Drabkin's assay relative to control; assay type: ADME, cell-based, Erythrocyte; details: human red blood cells (erythrocytes), read-out: Activity
[4] = Hemolytic activity against human RBC at 6.25 uM after 1 hr by Drabkin's assay relative to control; assay type: ADME, cell-based, Erythrocyte; details: human red blood cells (erythrocytes), read-out: Activity
[5] = Hemolytic activity against human RBC at 3.125 uM after 1 hr by Drabkin's assay relative to control; assay type: ADME, cell-based, Erythrocyte; details: human red blood cells (erythrocytes), read-out: Activity
[6] = Hemolytic activity against human RBC at 1.56 uM after 1 hr by Drabkin's assay relative to control; assay type: ADME, cell-based, Erythrocyte; details: human red blood cells (erythrocytes), read-out: Activity
[7] = Hemolytic activity against human RBC at 0.78 uM after 1 hr by Drabkin's assay relative to control; assay type: ADME, cell-based, Erythrocyte; details: human red blood cells (erythrocytes), read-out: Activity
[8] = Hemolytic activity against human RBC at 0.39 uM after 1 hr by Drabkin's assay relative to control; assay type: ADME, cell-based, Erythrocyte; details: human red blood cells (erythrocytes), read-out: Activity
[9] = test system: Erythrocyte; assay: Hemolytic activity against human RBC after 1 hr by Drabkin's assay; assay type: ADME, cell-based
[10] = test system: Staphylococcus aureus; assay: Growth inhibition of methicillin-resistant Staphylococcus aureus ATCC 43300 at 32 ug/ml after 18 hrs; assay type: functional; details: ATCC 43300, 18 h, read-out: GI
Method in brief: (§1)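 Mid-log cultures in cation-adjusted Mueller Hinton broth were added at 5×10^5 CFU/mL to wells at a final compound concentration of 32 μg/mL. Plates stood at 37 °C for 18 h. Growth was read by OD600, and % inhibition was computed against media-only and untreated-bacteria controls.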

[11] = test system: Escherichia coli; assay: Growth inhibition of Escherichia coli ATCC 25922 at 32 ug/ml after 18 hrs; assay type: functional; details: ATCC 25922, 18 h, read-out: GI
Method in brief: (§2)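 Mid-log cultures were prepared as above and seeded at 5×10^5 CFU/mL with compound at a final 32 μg/mL, then held static at 37 °C for 18 h. Growth was read as OD600. Percent inhibition was calculated against media-only and bacteria-only controls on the same plate.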

[12] = test system: Klebsiella pneumoniae; assay: Growth inhibition of multidrug-resistant Klebsiella pneumoniae ATCC 700603 at 32 ug/ml after 18 hrs; assay type: functional; details: ATCC 700603, 18 h, read-out: GI; method in brief: as §1
[13] = test system: Pseudomonas aeruginosa; assay: Growth inhibition of Pseudomonas aeruginosa ATCC 27853 at 32 ug/ml after 18 hrs; assay type: functional; details: ATCC 27853, 18 h, read-out: GI; method in brief: as §2
[14] = test system: Acinetobacter baumannii; assay: Growth inhibition of Acinetobacter baumannii ATCC 19606 at 32 ug/ml after 18 hrs; assay type: functional; details: ATCC 19606 = CIP 70.34 = JCM 6841, 18 h, read-out: GI; method in brief: as §2
[15] = test system: Cryptococcus neoformans; assay: Growth inhibition of Cryptococcus neoformans H99 ATCC 208821 at 32 ug/ml after 24 hrs by resazurin dye-based microspectrophotometric assay; assay type: functional; details: var. grubii H99 ATCC 208821, 24 h, read-out: GI
Method in brief: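 Yeasts were grown 3 days on YPD agar at 30 °C, suspended from five colonies and diluted in YNB broth to a final 2.5×10^3 CFU/mL. Compound at a final 32 μg/mL; incubated 24 h at 35 °C without shaking. C. albicans was read at OD530. C. neoformans was read as OD600–570 after resazurin (0.001% final) and a further 2 h at 35 °C. Fluconazole was the standard.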

[16] = Induction of pore formation in DOPC vesicles at 20 uM after 3 hrs by carboxyfluorescein dye leakage assay; details: in the assay text read “after 3 mins” for “after 3 hrs”
Method in brief: (§3)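 POPC or DOPC liposomes were hydrated in 10 mM HEPES, 100 mM KCl, pH 7.4, containing 50 mM carboxyfluorescein. Size was checked by dynamic light scattering, and vesicles were used at 2.2×10^10 per mL. Peptide at 20 μM was equilibrated with vesicles for 3 min, and dye leakage was measured.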

[17] = test system: Candida albicans; assay: Growth inhibition of Candida albicans ATCC 90028 at 32 ug/ml after 24 hrs by OD530 light-scattering microspectrophotometric method; details: ATCC 90028, 24 h, read-out: GI
[18] = Hemolytic activity against human RBC at 100 uM after 1 hr by Drabkin's assay relative to control; assay type: ADME, cell-based, Erythrocyte; details: human red blood cells (erythrocytes), read-out: Activity
[19] = test system: Lipid bilayer; assay: Induction of pore formation in POPC vesicles at 20 uM after 3 hrs by carboxyfluorescein dye leakage assay; details: in the assay text read “after 3 mins” for “after 3 hrs”; method in brief: as §3

| SMILES | hemolysis at 1 h, 50 µM [1] | hemolysis at 1 h, 25 µM [2] | hemolysis at 1 h, 12.5 µM [3] | hemolysis at 1 h, 6.25 µM [4] | hemolysis at 1 h, 3.125 µM [5] | hemolysis at 1 h, 1.56 µM [6] | hemolysis at 1 h, 0.78 µM [7] | hemolysis at 1 h, 0.39 µM [8] | Activity [9] | inhibition of growth at 32 µg/mL [10] | inhibition of growth at 32 µg/mL [11] | inhibition of growth at 32 µg/mL [12] | inhibition of growth at 32 µg/mL [13] | inhibition of growth at 32 µg/mL [14] | inhibition of growth at 32 µg/mL [15] | Activity [16] | inhibition of growth at 32 µg/mL [17] | hemolysis at 1 h, 100 µM [18] | Activity [19] |
| --- | --- | --- | --- | --- | --- | --- | --- | --- | --- | --- | --- | --- | --- | --- | --- | --- | --- | --- | --- |
| CC(C)(C)OC(=O)[C@@H]1CCCN1C(=O)N1CCCN1C(=O)[C@@H]1CCCN1C(=O)N1CCCN1C(=O)[C@@H]1CCCN1C(=O)N1CCCN1C(=O)[C@@H]1CCCN1C(=O)N1CCCN1C(=O)[C@@H]1CCCN1C(=O)N1CCCN1C(=O)[C@@H]1CCCN1C(=O)N1CCCN1C(=O)[C@@H]1CCCN1C(=O)N1CCCN1C(=O)[C@@H]1CCCN1C(=O)N1CCCN1C(=O)[C@@H]1CCCN1C(=O)N1CCCN1C(=O)[C@@H]1CCCN1C(=O)N1CCCN1C(=O)[C@@H]1CCCN1C(=O)N1CCCN1C(=O)[C@@H]1CCCN1C(=O)N1CCCN1C(=O)[C@@H]1CCCN1C(=O)N1CCCN1C(=O)[C@@H]1CCCN1C(=O)N1CCCN1C(=O)[C@@H]1CCCN1C(=O)N1CCCN1C(=O)[C@@H]1CCCN1C(=O)N1CCCN1C(=O)OCc1ccccc1 | -0.55% | -0.49% | -0.33% | -0.24% | -0.33% | -0.16% | -0.2% | -0.24% | Dose-dependent effect | 25.3% | 8.57% | 8.57% | -0.85% | -19% | -1.18% | inactive | 4.41% | – | – |
| O=C(O)[C@@H]1CCCN1C(=O)N1CCCN1C(=O)[C@@H]1CCCN1C(=O)N1CCCN1C(=O)[C@@H]1CCCN1C(=O)N1CCCN1C(=O)[C@@H]1CCCN1C(=O)N1CCCN1C(=O)[C@@H]1CCCN1C(=O)N1CCCN1C(=O)[C@@H]1CCCN1C(=O)N1CCCN1C(=O)[C@@H]1CCCN1C(=O)N1CCCN1C(=O)[C@@H]1CCCN1C(=O)N1CCCN1C(=O)OCc1ccccc1 | -0.361% | -0.181% | 0.181% | -0.09% | 0.271% | -0.452% | -0.181% | -0.271% | Dose-dependent effect | 1.14% | 4.92% | 4.92% | -9.17% | 4.46% | -1.86% | – | 2.73% | -0.271% | inactive |
| CC(C)(C)OC(=O)[C@@H]1CCCN1C(=O)N1CCCN1C(=O)[C@@H]1CCCN1C(=O)N1CCCN1C(=O)[C@@H]1CCCN1C(=O)N1CCCN1C(=O)[C@@H]1CCCN1C(=O)N1CCCN1C(=O)OCc1ccccc1 | -0.09% | 0% | -0.09% | 0.09% | 0.181% | 0.361% | 0% | 0.08% | Dose-dependent effect | 13.6% | -3.42% | -3.42% | -8.9% | 30.2% | -0.865% | – | 4.13% | 0% | inactive |
| O=CN1CCCN1C(=O)N1CCC[C@H]1C(=O)N1CCCN1C(=O)N1CCC[C@H]1C(=O)N1CCCN1C(=O)N1CCC[C@H]1C(=O)N1CCCN1C(=O)N1CCC[C@H]1C(=O)N1CCCN1C(=O)N1CCC[C@H]1C(=O)N1CCCN1C(=O)N1CCC[C@H]1C(=O)N1CCCN1C(=O)N1CCC[C@H]1C(=O)NCCO | 0.4% | 0.41% | -0.045% | -0.29% | -0.045% | -0.049% | 0.072% | 0.023% | Dose-dependent effect | 13.7% | 5.64% | 5.64% | -5.12% | 6.14% | -8.29% | – | 3.52% | 1.4% | inactive |
| O=C(O)[C@@H]1CCCN1C(=O)N1CCCN1C(=O)[C@@H]1CCCN1C(=O)N1CCCN1C(=O)[C@@H]1CCCN1C(=O)N1CCCN1C(=O)[C@@H]1CCCN1C(=O)N1CCCN1C(=O)OCc1ccccc1 | 0.09% | -0.361% | 0.09% | 0.452% | 0.452% | 0.542% | 0.09% | 0.09% | Dose-dependent effect | 27% | 4.23% | 4.23% | -6.53% | 14% | -5.78% | – | 3.59% | 0.542% | inactive |
| O=CN1CCCN1C(=O)N1CCC[C@H]1C(=O)N1CCCN1C(=O)N1CCC[C@H]1C(=O)N1CCCN1C(=O)N1CCC[C@H]1C(=O)N1CCCN1C(=O)N1CCC[C@H]1C(=O)N1CCCN1C(=O)N1CCC[C@H]1C(=O)N1CCCN1C(=O)N1CCC[C@H]1C(=O)NCCO | -0.49% | 0.271% | -0.452% | -0.181% | -0.55% | -0.12% | -0.16% | -0.12% | Dose-dependent effect | 1.36% | 0.72% | 0.72% | -12.5% | 3.07% | -11.1% | – | 5.12% | -0.55% | inactive |
